Values belong to the molecule of their own block, whether it stands above or below them. Calls of active or inactive are those of the source. The calls are words filed in the database; no cut-off is given here.
What was measured:
[1] = Displacement of [125I]-BH-CCK8 from CCK2 receptor in Hartley guinea pig cerebral cortex after 120 hrs by gamma-counting; type: tissue-based, Cavia porcellus; conditions: in the assay text read “after 120 mins” for “after 120 hrs”
In short: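 Cortical membranes (0.5 mg protein/ml) are incubated with 25 pM [125I]BH-CCK-8 for 120 min at 25 °C. The buffer is 10 mM Hepes, 118 mM NaCl, 4.7 mM KCl, 5 mM MgCl2, 1 mM EGTA, pH 6.5, with 0.2 mg/mL bacitracin. Samples are vacuum-filtered on GF/B and gamma-counted, with nonspecific binding defined with 1 μM CCK-8. IC50 comes from curve fitting, or ISB% is taken at the top concentration tested.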

[2] = target: T1, Cholecystokinin receptor type A (Rattus norvegicus) (UniProt P30551); assay: Displacement of [125I]-BH-CCK8 from CCK1 receptor in Sprague-Dawley rat pancreatic acini at 10 uM after 120 hrs by gamma-counting; conditions: in the assay text read “after 30 mins” for “after 120 hrs”
T1 sequence (whole entry): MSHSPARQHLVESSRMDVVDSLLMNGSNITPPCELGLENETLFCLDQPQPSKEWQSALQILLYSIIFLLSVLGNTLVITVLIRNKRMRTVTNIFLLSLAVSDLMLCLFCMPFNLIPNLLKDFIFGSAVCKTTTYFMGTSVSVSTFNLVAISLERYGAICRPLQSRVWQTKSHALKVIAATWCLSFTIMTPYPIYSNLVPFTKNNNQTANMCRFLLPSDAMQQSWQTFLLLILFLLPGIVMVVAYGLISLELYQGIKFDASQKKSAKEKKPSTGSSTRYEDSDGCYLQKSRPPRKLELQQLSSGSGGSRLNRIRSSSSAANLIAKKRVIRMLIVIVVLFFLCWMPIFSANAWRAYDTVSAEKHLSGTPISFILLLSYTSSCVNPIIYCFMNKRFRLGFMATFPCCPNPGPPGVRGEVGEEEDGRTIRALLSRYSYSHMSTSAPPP
In short: (§1)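 Rats fasted 18–24 h with free water. Acini isolated by enzymatic digestion are incubated with 25 pM [125I]BH-CCK-8 and competitors at 37 °C for 30 min in a shaking bath. Ice-cold Hepes-Ringer pH 7.4 is added, the tubes are centrifuged 5 min at 12500g, and pellet radioactivity is counted. IC50 comes from curve fitting, or ISB% is taken at the top concentration tested.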

[3] = species on record: Cavia porcellus; assay: Displacement of [125I]-BH-CCK8 from CCK2 receptor in Hartley guinea pig cerebral cortex at 30 uM […] by gamma-counting; type: tissue-based
[4] = target: T2, Cholecystokinin receptor type A (Rattus norvegicus, UniProt P30551); assay: Displacement of [125I]-BH-CCK8 from CCK1 receptor in Sprague-Dawley rat pancreatic acini after 120 hrs by gamma-counting; conditions: in the assay text read “after 30 mins” for “after 120 hrs”; in short: as §1
T2 sequence (P30551 whole entry): T1 sequence (whole entry)

[5] = target: T3, Cholecystokinin receptor type A (Homo sapiens, UniProt P32238); assay: Displacement of [125I]BH-(Thr,-Nle)-CCK-9 from human CCK1 receptor expressed in COS-7 cells after 60 mins by gamma counting; type: cell-based
T3 sequence (P32238 whole entry): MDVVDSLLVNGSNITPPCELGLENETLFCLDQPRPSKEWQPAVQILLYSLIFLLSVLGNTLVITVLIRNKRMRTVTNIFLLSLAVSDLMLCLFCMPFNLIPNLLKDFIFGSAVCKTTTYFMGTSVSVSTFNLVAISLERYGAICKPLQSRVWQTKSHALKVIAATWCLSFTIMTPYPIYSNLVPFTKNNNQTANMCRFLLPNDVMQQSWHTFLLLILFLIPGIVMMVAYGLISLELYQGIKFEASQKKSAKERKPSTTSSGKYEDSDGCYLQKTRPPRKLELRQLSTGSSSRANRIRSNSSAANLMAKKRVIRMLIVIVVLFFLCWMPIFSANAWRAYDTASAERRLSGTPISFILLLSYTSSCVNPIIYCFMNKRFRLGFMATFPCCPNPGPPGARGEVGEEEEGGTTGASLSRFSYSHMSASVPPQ

[6] = Apparent selectivity index, ratio of IC50 for CCK2 receptor in Hartley guinea pig cerebral cortex to IC50 for CCK1 receptor in Sprague-Dawley rat pancreatic acini; type: tissue-based
[7] = Antagonist activity at CCK1 receptor in Hartley guinea pig gall bladder assessed as inhibition of CCK8-induced contraction; type: functional, tissue-based, Cavia porcellus
In short: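 Circular smooth-muscle strips (about 3 mm × 15 mm) in Krebs–Henseleit at 32 °C, gassed 95% O2/5% CO2, resting tension 0.5 g, isometric recording. After 60 min equilibration with washes every 15 min, antagonist or vehicle is given 5 min before a submaximal (70–80%) CCK-8 concentration. Response is % inhibition of contraction, and IC50 comes from the regression line.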

[8] = species on record: Homo sapiens; assay: Apparent selectivity index, ratio of Ki for human CCK2 receptor to Ki for human CCK1 receptor
[9] = target: T4, Gastrin/cholecystokinin type B receptor (Homo sapiens, UniProt P32239); assay: Displacement of [125I]BH-(Thr,-Nle)-CCK-9 from human CCK2 receptor expressed in COS-7 cells after 60 mins by gamma counting; type: cell-based
T4 sequence (P32239 whole entry): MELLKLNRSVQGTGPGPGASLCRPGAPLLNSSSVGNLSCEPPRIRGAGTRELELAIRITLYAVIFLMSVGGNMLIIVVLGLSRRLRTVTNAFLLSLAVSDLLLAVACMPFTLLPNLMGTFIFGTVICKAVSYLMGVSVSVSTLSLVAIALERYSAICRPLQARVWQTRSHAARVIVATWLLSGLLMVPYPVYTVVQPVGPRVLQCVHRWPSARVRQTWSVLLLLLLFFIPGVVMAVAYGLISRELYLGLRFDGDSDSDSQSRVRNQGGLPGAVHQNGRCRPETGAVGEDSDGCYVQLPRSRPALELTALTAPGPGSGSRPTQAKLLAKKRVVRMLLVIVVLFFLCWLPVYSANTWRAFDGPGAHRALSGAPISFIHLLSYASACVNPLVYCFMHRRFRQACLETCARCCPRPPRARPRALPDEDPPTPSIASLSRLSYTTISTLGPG

[10] = target: T5, Cholecystokinin receptor type A (Homo sapiens) (UniProt P32238); assay: Antagonist activity at human CCK1 receptor expressed in COS7 cells assessed as inhibition of (Thr,Nle)-CCK9-induced inositol phosphate production using myo-2-[3H]inositol after 60 mins by scintillation counting; type: functional, cell-based; conditions: COS-7
T5 sequence (whole entry): T3 sequence (P32238 whole entry)
In short: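 COS-7 cells transiently transfected (DEAE-dextran) with receptor cDNA are labelled overnight with 2 μCi/ml myo-2-[3H]inositol. They are preincubated 30 min in DMEM with 20 mM LiCl at 37 °C, then incubated 60 min at 37 °C in PI buffer pH 7.45 with ligands at various concentrations. Inositol phosphates are separated on Dowex AG 1-X8 formate columns and counted by β scintillation.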

[11] = target: T1, Cholecystokinin receptor type A (Rattus norvegicus); assay: Displacement of [125I]-BH-CCK8 from CCK1 receptor in Sprague-Dawley rat pancreatic acini at 3 uM after 120 hrs by gamma-counting; conditions: in the assay text read “after 30 mins” for “after 120 hrs”; in short: as §1
[12] = target: Cholecystokinin receptor type A (Homo sapiens, UniProt P32238, R197A); assay: Displacement of [3H]-SR-27897 from human CCK1 R197A mutant receptor expressed in COS7 cells after 60 mins […]; type: cell-based, COS-7
In short: (§2)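 Wild-type or mutant receptor cDNA in pRFE-Neo (2 μg/plate) was transiently transfected into COS-7 cells by modified DEAE-dextran, and cells were replated 24 h later. After about 24 h more, cells were incubated 60 min at 37 °C in DMEM with 0.1% BSA, 1.83 nM [3H]SR-27,897 and competitors. Cells were washed in cold PBS with 2% BSA, lysed in 0.1 N NaOH, and counted by scintillation. Values are mean ± SEM, at least three experiments in duplicate.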

[13] = target: Cholecystokinin receptor type A (Homo sapiens, UniProt P32238, F330A); assay: Displacement of [3H]-SR-27897 from human CCK1 F330A mutant receptor expressed in COS7 cells after 60 mins […]; type: cell-based, COS-7; in short: as §2
[14] = target: Cholecystokinin receptor type A (Homo sapiens, UniProt P32238, M195A); assay: Displacement of [3H]-SR-27897 from human CCK1 M195A mutant receptor expressed in COS7 cells after 60 mins […]; type: cell-based, COS-7; in short: as §2
[15] = target: T3, Cholecystokinin receptor type A; assay: Displacement of [3H]-SR-27897 from wild type human CCK1 receptor expressed in COS7 cells after 60 mins […]; type: cell-based, COS-7; in short: as §2
[16] = target: Cholecystokinin receptor type A (Homo sapiens, UniProt P32238, R336A); assay: Displacement of [3H]-SR-27897 from human CCK1 R336A mutant receptor expressed in COS7 cells after 60 mins […]; type: cell-based, COS-7; in short: as §2
[17] = target: Cholecystokinin receptor type A (Homo sapiens, UniProt P32238, N333A); assay: Displacement of [125I]-BH-JMV-179 from human CCK1 receptor N333A mutant expressed in COS7 cells after 60 mins by gamma counting; type: cell-based, COS-7
In short: (§3)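 Transiently transfected COS-7 cells (DMEM, 5% FCS, 37 °C, 5% CO2) were given 2 μg/plate pRFE-Neo vector carrying wild-type or mutant receptor cDNA by modified DEAE-dextran, then replated after 24 h. About 24 h later, cells were washed (PBS pH 6.95, 0.1% BSA) and incubated 60 min at 37 °C with 71 pM 125I-BH-(Thr,Nle)CCK-9 ± competitors. After cold washes, cells were lysed in 0.1 N NaOH and gamma-counted.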

[18] = test system: Cavia porcellus; assay: Inhibition of CCK8-induced gall bladder contraction in iv dosed Hartley guinea pig administered 2 mins before CCK8 challenge; type: functional; conditions: read-out: ID50 (the source's name)
In short: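 Male Hartley guinea pigs (400–450 g) are fasted 48 h and anaesthetised with urethane 1.5 g/kg ip. Jugular vein and trachea are cannulated. Test agents are given iv at different doses 2 min before CCK-8 10 ng/kg iv. The read-out is % reduction of contraction area, and […] comes from the regression of inhibition against log dose.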

[19] = target: T3, Cholecystokinin receptor type A; assay: Displacement of [125I]-BH-JMV-179 from wild type human CCK1 receptor expressed in COS7 cells after 60 mins by gamma counting; type: cell-based, COS-7; in short: as §3
[20] = target: Cholecystokinin receptor type A (Homo sapiens, UniProt P32238, W39A); assay: Displacement of [3H]-SR-27897 from human CCK1 W39A mutant receptor expressed in COS7 cells after 60 mins […]; type: cell-based, COS-7; in short: as §2
[21] = target: Cholecystokinin receptor type A (Homo sapiens, UniProt P32238, I352A); assay: Displacement of [3H]-SR-27897 from human CCK1 I352A mutant receptor expressed in COS7 cells after 60 mins […]; type: cell-based, COS-7; in short: as §2
[22] = target: Cholecystokinin receptor type A (Homo sapiens, UniProt P32238, F107A); assay: Displacement of [3H]-SR-27897 from human CCK1 F107A mutant receptor expressed in COS7 cells after 60 mins […]; type: cell-based, COS-7; in short: as §2
Chain of Cholecystokinin receptor type A (Homo sapiens, UniProt P32238, F107A) (P32238 whole entry F107A): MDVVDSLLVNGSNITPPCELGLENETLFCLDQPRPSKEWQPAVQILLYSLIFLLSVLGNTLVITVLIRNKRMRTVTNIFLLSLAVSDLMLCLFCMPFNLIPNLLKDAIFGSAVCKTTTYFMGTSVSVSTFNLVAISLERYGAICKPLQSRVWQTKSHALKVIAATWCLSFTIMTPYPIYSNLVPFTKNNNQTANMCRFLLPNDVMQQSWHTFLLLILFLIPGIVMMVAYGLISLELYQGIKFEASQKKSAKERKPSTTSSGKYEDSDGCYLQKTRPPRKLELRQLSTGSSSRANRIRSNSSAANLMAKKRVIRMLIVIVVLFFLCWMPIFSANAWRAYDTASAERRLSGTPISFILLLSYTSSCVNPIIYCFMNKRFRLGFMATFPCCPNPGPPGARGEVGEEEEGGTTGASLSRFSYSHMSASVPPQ

Chain of Cholecystokinin receptor type A (Homo sapiens, UniProt P32238, F330A) (P32238 whole entry F330A): as the sequence (P32238 whole entry F107A) above, with A107F, F330A counted along it
Chain of Cholecystokinin receptor type A (Homo sapiens, UniProt P32238, N333A) (P32238 whole entry N333A): as the sequence (P32238 whole entry F107A) above, with A107F, N333A counted along it
Chain of Cholecystokinin receptor type A (Homo sapiens, UniProt P32238, W39A) (P32238 whole entry W39A): as the sequence (P32238 whole entry F107A) above, with W39A, A107F counted along it
Chain of Cholecystokinin receptor type A (Homo sapiens, UniProt P32238, R336A) (P32238 whole entry R336A): as the sequence (P32238 whole entry F107A) above, with A107F, R336A counted along it
Chain of Cholecystokinin receptor type A (Homo sapiens, UniProt P32238, M195A) (P32238 whole entry M195A): as the sequence (P32238 whole entry F107A) above, with A107F, M195A counted along it
Chain of Cholecystokinin receptor type A (Homo sapiens, UniProt P32238, R197A) (P32238 whole entry R197A): as the sequence (P32238 whole entry F107A) above, with A107F, R197A counted along it
Chain of Cholecystokinin receptor type A (Homo sapiens, UniProt P32238, I352A) (P32238 whole entry I352A): as the sequence (P32238 whole entry F107A) above, with A107F, I352A counted along it

SMILES: CC(CCc1ccccc1)NC(=O)c1ccccc1NC(=O)c1cc2ccccc2[nH]1 (racemic)
IC50 [1]: Not Active | inhibition [2]: 36%

SMILES: O=C(Nc1ccccc1C(=O)NC(CCc1ccccc1)C(=O)NO)c1cc2ccccc2[nH]1 (racemic)
inhibition [3]: 37% | IC50 [4]: 419 nM

SMILES: NC(=O)C(CCc1ccccc1)NC(=O)c1ccccc1NC(=O)c1cc2ccccc2[nH]1 (racemic)
inhibition [11]: inactive

SMILES: O=C(Nc1ccccc1NC(=O)C(CCc1ccccc1)C(=O)O)c1cc2ccccc2[nH]1 (racemic)
Ratio IC50 [6]: 8 | IC50 ([1]; read-out: IC50): 6200 nM | IC50 [4]: 717 nM

SMILES: O=C(Nc1ccccc1C(=O)NC(C(=O)O)c1ccccc1)c1cc2ccccc2[nH]1 (racemic)
IC50 [4]: 317 nM

SMILES: CCOC(=O)C(CCc1ccccc1)NC(=O)c1ccccc1NC(=O)c1cc2ccccc2[nH]1 (racemic)
inhibition [11]: 24% | IC50 [1]: Not Active

Second part, led by results:

inhibition [2]: 39%
SMILES: O=C(Nc1ccccc1C(=O)NC(CCCCc1ccccc1)C(=O)O)c1cc2ccccc2[nH]1 (racemic)

Ki [5]: 3.9 nM | Ratio IC50 [6]: 324 | IC50 [7]: 48.9 nM | Ratio Ki [8]: 3900 | IC50 ([1]; read-out: IC50): 5100 nM | Ki [9]: 15300 nM | inhibition [10]: Active | IC50 [4]: 15.7 nM
SMILES: O=C(Nc1ccccc1C(=O)NC(CCc1ccccc1)C(=O)O)c1cc2ccccc2[nH]1 (racemic)

Ki [5]: 59.8 nM | Ratio IC50 [6]: 83 | Ratio Ki [8]: 368 | IC50 ([1]; read-out: IC50): 16400 nM | Ki [9]: 22000 nM
SMILES: O=C(Nc1ccccc1C(=O)NC(Cc1ccccc1)C(=O)O)c1cc2ccccc2[nH]1 (racemic)

Ki [12]: 19.6 nM | Ki [13]: 4.9 nM | Ki [14]: 7.6 nM | Ki [5]: 2.3 nM | Ki [15]: 5.8 nM | IC50 [7]: 43.9 nM | Ki [16]: 522 nM | Ki [17]: 5 nM | IC50 ([1]; read-out: IC50): 3800 nM | Ki [9]: 1000 nM | Ki [19]: 0.32 nM | Ki [20]: 3.7 nM | Ki [21]: 39.1 nM | Ki [22]: 3.8 nM | inhibition [10]: Active | IC50 [4]: 9.5 nM
SMILES: O=C(Nc1ccccc1C(=O)N[C@H](CCc1ccccc1)C(=O)O)c1cc2ccccc2[nH]1
ED50 [18]: 0.35 µmol/kg

Ratio IC50 [6]: 6 | IC50 ([1]; read-out: IC50): 600 nM | IC50 [4]: 107 nM
SMILES: O=C(Nc1ccccc1C(=O)NC(CCCc1ccccc1)C(=O)O)c1cc2ccccc2[nH]1 (racemic)

Ki [5]: 973 nM | IC50 [7]: 420 nM | IC50 ([1]; read-out: IC50): 7900 nM | Ki [9]: 1000 nM | inhibition [10]: Active | IC50 [4]: 313 nM
SMILES: O=C(Nc1ccccc1C(=O)N[C@@H](CCc1ccccc1)C(=O)O)c1cc2ccccc2[nH]1

From ChEMBL document CHEMBL1932953, “New anthranilic acid based antagonists with high affinity and selectivity for the human cholecystokinin receptor 1 (hCCK1-R)” (J Med Chem, 2011)
